ChEMBL document CHEMBL3244398, “Oxidative and cardiovascular studies on natural and synthetic catecholamines” (J Med Chem, 1978)

Experiments:
[1] = test system: Rattus norvegicus; experiment: Acute pressor activity in iv dosed Sprague-Dawley rat assessed as duration of arterial systolic blood pressure by 30 mmHg maintenance; format: functional, Artery
Outline: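 Iv jugular-cannula dosing was used in male normotensive Sprague-Dawley rats (380 ± 20 g), with arterial pressure recorded by carotid cannula and transducer. Six doses over a tenfold range were each given to four animals. Duration is the seconds for which blood pressure was […].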

[2] = physchem

CNCC(C)c1ccc(O)c(O)c1 (racemic)
Time [1]: 28 s
pKa [2]: 10.5

C[C@H](N)Cc1ccc(O)c(O)c1
Time [1]: 34 s

CNCCc1ccc(O)c(O)c1 [DEOXIEPINEPHRINE]
Time [1]: 18 s
pKa [2]: 10.5

CNCC(OC)c1ccc(O)c(O)c1.Cl (racemic)
Time [1]: 21 s
pKa [2]: 9.5

CN [METHYLAMINE]
pKa [2]: 10.6

CC(N)Cc1ccc(O)c(O)c1 (racemic)
Time [1]: 22 s
pKa [2]: 10

NCCc1ccc(O)c(O)c1 [DOPAMINE]
Time [1]: 32 s
pKa [2]: 10

CC(CN)c1ccc(O)c(O)c1.Cl (racemic)
Time [1]: 29 s
pKa [2]: 10

CNC[C@H](O)c1ccc(O)c(O)c1 [EPINEPHRINE]
Time [1]: 12 s
pKa [2]: 9.5

NCC(O)c1ccc(O)c(O)c1 (racemic)
Time [1]: 32 s
pKa [2]: 9

NC[C@H](O)c1ccc(O)c(O)c1 [NOREPINEPHRINE]
Time [1]: 32 s

CNC [DIMETHYLAMINE]
pKa [2]: 10.8

C[C@@H](N)Cc1ccc(O)c(O)c1
Time [1]: 20 s
